Assay results taken from ChEMBL document CHEMBL4004831, “Naphthalene diimide-polyamine hybrids as antiproliferative agents: Focus on the architecture of the polyamine chains” (Eur J Med Chem, 2017).

Experiments:
HCT-116 = experiment: Growth inhibition of human HCT116 cells incubated for 48 hrs by sulforhodamine B assay; format: functional; settings: HCT-116, 48 h
RPMI-8226 = experiment: Growth inhibition of human RPMI8226 cells incubated for 48 hrs by sulforhodamine B assay; format: functional; settings: RPMI-8226, 48 h
OVCAR-3 = experiment: Growth inhibition of human OVCAR3 cells incubated for 48 hrs by sulforhodamine B assay; format: functional; settings: OVCAR-3, 48 h
HOP-62 = experiment: Growth inhibition of human HOP62 cells incubated for 48 hrs by sulforhodamine B assay; format: functional; settings: HOP-62, 48 h
EKVX = experiment: Growth inhibition of human EKVX cells incubated for 48 hrs by sulforhodamine B assay; format: functional
SNB-19 = experiment: Growth inhibition of human SNB19 cells incubated for 48 hrs by sulforhodamine B assay; format: functional; settings: SNB-19, 48 h
HCC 2998 = experiment: Growth inhibition of human HCC2998 cells incubated for 48 hrs by sulforhodamine B assay; format: functional; settings: HCC 2998, 48 h
CCRF-CEM = experiment: Growth inhibition of human CCRF-CEM cells incubated for 48 hrs by sulforhodamine B assay; format: functional
HCT-15 = experiment: Growth inhibition of human HCT15 cells incubated for 48 hrs by sulforhodamine B assay; format: functional; settings: HCT-15, 48 h
SK-MEL-2 = experiment: Growth inhibition of human SK-MEL-2 cells incubated for 48 hrs by sulforhodamine B assay; format: functional; settings: SK-MEL-2, 48 h
CAKI-1 = experiment: Growth inhibition of human Caki1 cells incubated for 48 hrs by sulforhodamine B assay; format: functional; settings: CAKI-1, 48 h
MDA-MB-231 = experiment: Growth inhibition of human MDA-MB-231 cells incubated for 48 hrs by sulforhodamine B assay; format: functional; settings: MDA-MB-231, 48 h
SNB-75 = experiment: Growth inhibition of human SNB75 cells incubated for 48 hrs by sulforhodamine B assay; format: functional; settings: SNB-75, 48 h
KM12 = experiment: Growth inhibition of human KM12 cells incubated for 48 hrs by sulforhodamine B assay; format: functional; settings: KM12, 48 h
A498 = experiment: Growth inhibition of human A498 cells incubated for 48 hrs by sulforhodamine B assay; format: functional; settings: A498, 48 h
[1] = Stabilization of 5'Dabcyl/3'FAM labeled duplex DNA (unknown origin) assessed as increase in melting temperature at 2.5 uM pretreated for 5 mins at 30 degreeC followed by 5 mins incubation at 95 degreeC by fluorescence assay
Outline: (§1)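 FRET melting in LiP buffer (10 mM LiOH, 50 mM KCl, pH 7.0 with H3PO4), ex 488 nm, em 520 nm. Samples were held 5 min at 30 °C, heated at 1 °C/min to 95 °C, held 5 min, then re-annealed. Tm came from first derivatives; ΔTm = shift with ligand at 2.5; at least three runs.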

MDA-MB-468 = experiment: Growth inhibition of human MDA-MB-468 cells incubated for 48 hrs by sulforhodamine B assay; format: functional; settings: MDA-MB-468, 48 h
NCI/ADR-RES = experiment: Growth inhibition of human NCI-ADR-RES cells incubated for 48 hrs by sulforhodamine B assay; format: functional
Homo sapiens = species: Homo sapiens; experiment: Stabilization of 5'Dabcyl/3'FAM labeled human telomeric sequence G-quadruplex DNA assessed as increase in melting temperature at 2.5 uM pretreated for 5 mins at 30 degreeC followed by 5 mins incubation at 95 degreeC by fluorescence assay; outline: as §1
NCI-H460 = experiment: Growth inhibition of human NCI-H460 cells incubated for 48 hrs by sulforhodamine B assay; format: functional; settings: NCI-H460, 48 h
ACHN = experiment: Growth inhibition of human ACHN cells incubated for 48 hrs by sulforhodamine B assay; format: functional
SF-539 = experiment: Growth inhibition of human SF539 cells incubated for 48 hrs by sulforhodamine B assay; format: functional; settings: SF-539, 48 h
BT-549 = experiment: Growth inhibition of human BT549 cells incubated for 48 hrs by sulforhodamine B assay; format: functional; settings: BT-549, 48 h
RXF 393 = experiment: Growth inhibition of human RXF393 cells incubated for 48 hrs by sulforhodamine B assay; format: functional; settings: RXF 393, 48 h
TK-10 = experiment: Growth inhibition of human TK10 cells incubated for 48 hrs by sulforhodamine B assay; format: functional; settings: TK-10, 48 h
SW-620 = experiment: Growth inhibition of human SW620 cells incubated for 48 hrs by sulforhodamine B assay; format: functional; settings: SW-620, 48 h
SN12C = experiment: Growth inhibition of human SN12C cells incubated for 48 hrs by sulforhodamine B assay; format: functional
LOX IMVI = experiment: Growth inhibition of human LOXIMVI cells incubated for 48 hrs by sulforhodamine B assay; format: functional
NCI-H23 = experiment: Growth inhibition of human NCI-H23 cells incubated for 48 hrs by sulforhodamine B assay; format: functional; settings: NCI-H23, 48 h
OVCAR-5 = experiment: Growth inhibition of human OVCAR5 cells incubated for 48 hrs by sulforhodamine B assay; format: functional; settings: OVCAR-5, 48 h
SK-OV-3 = experiment: Growth inhibition of human SKOV3 cells incubated for 48 hrs by sulforhodamine B assay; format: functional; settings: SK-OV-3, 48 h
A549 = experiment: Growth inhibition of human A549/ATCC cells incubated for 48 hrs by sulforhodamine B assay; format: functional; settings: A549, 48 h
MDA-MB-435 = experiment: Growth inhibition of human MDA-MB-435 cells incubated for 48 hrs by sulforhodamine B assay; format: functional; settings: MDA-MB-435, 48 h
M14 = experiment: Growth inhibition of human M14 cells incubated for 48 hrs by sulforhodamine B assay; format: functional; settings: M14, 48 h
DU-145 = experiment: Growth inhibition of human DU145 cells incubated for 48 hrs by sulforhodamine B assay; format: functional; settings: DU-145, 48 h
SR = experiment: Growth inhibition of human SR cells incubated for 48 hrs by sulforhodamine B assay; format: functional
SF-295 = experiment: Growth inhibition of human SF295 cells incubated for 48 hrs by sulforhodamine B assay; format: functional; settings: SF-295, 48 h
T47D = experiment: Growth inhibition of human T47D cells incubated for 48 hrs by sulforhodamine B assay; format: functional
K562 = experiment: Growth inhibition of human K562 cells incubated for 48 hrs by sulforhodamine B assay; format: functional; settings: K562, 48 h
NCI-H522 = experiment: Growth inhibition of human NCI-H522 cells incubated for 48 hrs by sulforhodamine B assay; format: functional; settings: NCI-H522, 48 h
SF-268 = experiment: Growth inhibition of human SF268 cells incubated for 48 hrs by sulforhodamine B assay; format: functional; settings: SF-268, 48 h
UO-31 = experiment: Growth inhibition of human UO31 cells incubated for 48 hrs by sulforhodamine B assay; format: functional; settings: UO-31, 48 h
786-0 = experiment: Growth inhibition of human 786-0 cells incubated for 48 hrs by sulforhodamine B assay; format: functional; settings: 786-0, 48 h
COLO 205 = experiment: Growth inhibition of human COLO205 cells incubated for 48 hrs by sulforhodamine B assay; format: functional; settings: COLO 205, 48 h
NCI-H322M = experiment: Growth inhibition of human NCI-H322M cells incubated for 48 hrs by sulforhodamine B assay; format: functional

Work on `COc1ccccc1CNCCCN1C(=O)c2ccc3c4c(ccc(c24)C1=O)C(=O)N(CCCNCCNCCCN)C3=O` yielded a GI50 (HCT-116) of 0.717 µM, a GI50 (RPMI-8226) of 10.9 µM and a GI50 (OVCAR-3) of 2.16 µM. For the same compound, the GI50 (HOP-62) was 2.46 µM, the GI50 (EKVX) was 4.17 µM and the GI50 (SNB-19) was 2.18 µM. It also gave a GI50 (HCC 2998) of 2.25 µM, a GI50 (CCRF-CEM) of 0.317 µM and a GI50 (HCT-15) of 12.2 µM. The GI50 (SK-MEL-2) was 2.67 µM, the GI50 (CAKI-1) was 21.7 µM and the GI50 (MDA-MB-231) was 2.09 µM. The GI50 (SNB-75) was 3.07 µM, the GI50 (KM12) was 3.25 µM and the GI50 (A498) was 5.01 µM. For the same compound, the ΔTm [1] was 10.4 °C, the GI50 (MDA-MB-468) was 0.456 µM and the GI50 (NCI/ADR-RES) was 23.1 µM. It also gave a ΔTm (Homo sapiens) of 22 °C, a GI50 (NCI-H460) of 2.08 µM and a GI50 (ACHN) of 4.45 µM. For the same compound, the GI50 (SF-539) was 2.88 µM, the GI50 (BT-549) was 2.58 µM and the GI50 (RXF 393) was 1.65 µM. For the same compound, the GI50 (TK-10) was 6.65 µM, the GI50 (SW-620) was 1.74 µM and the GI50 (SN12C) was 2.09 µM. It also gave a GI50 (LOX IMVI) of 2.1 µM, a GI50 (NCI-H23) of 1.72 µM and a GI50 (OVCAR-5) of 5.24 µM. The GI50 (SK-OV-3) was 4.04 µM, the GI50 (A549) was 3.01 µM and the GI50 (MDA-MB-435) was 2.07 µM. The GI50 (M14) was 2.07 µM, the GI50 (DU-145) was 3.65 µM and the GI50 (SR) was 0.898 µM. The GI50 (SF-295) was 2.77 µM, the GI50 (T47D) was 1.51 µM and the GI50 (K562) was 0.324 µM. It also gave a GI50 (NCI-H522) of 1.22 µM, a GI50 (SF-268) of 2.1 µM and a GI50 (UO-31) of 10.8 µM.

Work on `CNCCCNCCCN1C(=O)c2ccc3c4c(ccc(c24)C1=O)C(=O)N(CCCNCc1ccccc1OC)C3=O` yielded a GI50 (HCT-116) of 0.27 µM, a GI50 (RPMI-8226) of 1.64 µM and a GI50 (OVCAR-3) of 1.37 µM. The GI50 (HOP-62) was 1.24 µM, the GI50 (SNB-19) was 1.68 µM and the GI50 (HCC 2998) was 1.93 µM. It also gave a GI50 (CCRF-CEM) of 0.465 µM, a GI50 (HCT-15) of 2.36 µM and a GI50 (SK-MEL-2) of 1.75 µM. For the same compound, the GI50 (MDA-MB-231) was 2.9 µM, the GI50 (SNB-75) was 1.11 µM and the GI50 (KM12) was 1.18 µM. It also gave a GI50 (A498) of 1.54 µM, a ΔTm [1] of 9.5 °C and a GI50 (MDA-MB-468) of 1 µM. For the same compound, the GI50 (NCI/ADR-RES) was 12.1 µM, the ΔTm (Homo sapiens) was 18 °C and the GI50 (NCI-H460) was 0.429 µM. For the same compound, the GI50 (ACHN) was 0.5 µM, the GI50 (SF-539) was 0.782 µM and the GI50 (BT-549) was 5.03 µM. For the same compound, the GI50 (RXF 393) was 1.89 µM, the GI50 (TK-10) was 2.58 µM and the GI50 (SW-620) was 0.365 µM. It also gave a GI50 (SN12C) of 1.46 µM, a GI50 (LOX IMVI) of 1.52 µM and a GI50 (786-0) of 1.27 µM. The GI50 (NCI-H23) was 1.26 µM, the GI50 (OVCAR-5) was 1.25 µM and the GI50 (COLO 205) was 0.498 µM. For the same compound, the GI50 (SK-OV-3) was 2.95 µM, the GI50 (A549) was 0.577 µM and the GI50 (MDA-MB-435) was 1.07 µM. It also gave a GI50 (M14) of 1.32 µM, a GI50 (DU-145) of 1.05 µM and a GI50 (SR) of 0.27 µM. It also gave a GI50 (SF-295) of 0.894 µM, a GI50 (T47D) of 1.25 µM and a GI50 (K562) of 0.408 µM. For the same compound, the GI50 (NCI-H522) was 1.23 µM, the GI50 (SF-268) was 1.03 µM and the GI50 (UO-31) was 5.88 µM. For the same compound, the GI50 (NCI-H322M) was 2.22 µM.
